Experimental data taken from article PMC4377729 (Theranostics, 2015).

How the values were obtained:
[1] = format: in vivo; conditions: 10 nmol (0.4 mg/kg) intravenously, mice, 4 h post-injection
Method in brief: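 Nude mice (about 25 g) were anesthetized with ip ketamine/xylazine, given 10 nmol (0.4 mg/kg) conjugate iv in saline, and imaged 4 h later. Excitation was 745-779 nm light at 14 mW cm-2, with 800-848 nm emission and fixed exposure. SBR is tissue signal over neighbouring muscle or skin. For biodistribution, mice were killed at 30-240 min and organs resected and imaged; n ≥ 3 per time point.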

[2] = in DMSO; cited from earlier work
[3] = previously reported; cited from earlier work

SMILES: CC1(C)C(/C=C/C2=C(Oc3ccc(S(=O)(=O)O)cc3)C(=C/C=C3/N(CCCCS(=O)(=O)O)c4ccc(S(=O)(=O)[O-])cc4C3(C)C)/CCC2)=[N+](CCCCCC(=O)O)c2ccc(S(=O)(=O)O)cc21 [CW800]
- location of NIR fluorescence signal / tissue uptake (in words) [1]: elevated nonspecific background signals in the liver and skin

SMILES: CC1(C)C(/C=C/C=C/C=C/C=C2\N(CCCCS(=O)(=O)[O-])c3ccc4ccccc4c3C2(C)C)=[N+](CCCCS(=O)(=O)[O-])c2ccc3ccccc3c21.[Na+] [ICG]
- QY of calibration standard [2]: 13%

SMILES: CC1(C)C(/C=C/C2=C(Oc3ccc(CCC(=O)NCCC(O)(P(=O)([O-])O)P(=O)(O)O)cc3)C(=C\C=C3/N(CCCCS(=O)(=O)O)c4ccc(S(=O)(=O)O)cc4C3(C)C)/CCC2)=[N+](CCCCS(=O)(=O)O)c2ccc(S(=O)(=O)O)cc21 (stereo not drawn) [Pam78]
- binding to hydroxyapatite (HA) in vitro and in vivo (in words) [3]: rapid and specific binding to hydroxyapatite (HA) in vitro and in vivo
